# KCC2 mod: KCC2 cotransporter modulators, thallium flux, primary screen, cell-based, HEK293 KCC2, FluoZin-2 fluorescence, MLSMR; B-score of Tl+ flux slope (higher = more flux/activation; lower = inhibition) at 10 µM; actives 2.2% (n = 190,000); KCC2 cells, thallium flux FluoZin-2 fluorescence;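 active = thallium flux slope and its plate-corrected score both differing from the plate sample mean at a set confidence after two filtering rounds, in either direction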;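 note: slope of fluorescence scaled to starting intensity during 10 to 20 s after thallium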
# MrgX1 antagonist: antagonists of human MrgX1 receptor, primary screen, HEK293 cells, Fluo-4 calcium flux; Mas-related G-protein coupled receptor member X1 (Homo sapiens), Q96LB2; BAM8-22 antagonism; active compounds read low; B-score at 10 µM; actives 1.3% (n = 310,000); AID 588676, 2011;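 active = calcium-response B-score plate-corrected more than 3 library SD below zero, starting fluorescence within 5 deviations, no agonist response on first addition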;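 note: peak minus trough fluorescence over baseline after final BAM8-22 challenge near maximal dose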
# Target sequence (Q96LB2 whole entry, looked up): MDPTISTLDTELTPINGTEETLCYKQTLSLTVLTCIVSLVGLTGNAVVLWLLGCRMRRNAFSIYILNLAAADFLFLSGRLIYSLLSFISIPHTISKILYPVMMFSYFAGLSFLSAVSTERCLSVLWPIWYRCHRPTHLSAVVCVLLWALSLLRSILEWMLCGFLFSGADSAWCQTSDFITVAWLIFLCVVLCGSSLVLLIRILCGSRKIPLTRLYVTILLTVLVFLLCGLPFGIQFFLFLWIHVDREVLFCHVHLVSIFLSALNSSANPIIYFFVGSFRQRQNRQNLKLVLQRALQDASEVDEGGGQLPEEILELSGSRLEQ
# RGS4 act: RGS4 potentiators or activators, primary screen, cell-based, HEK293 M3R inducible RGS4, calcium flux | carbachol calcium flux Fluo4; active compounds read low | B-score at 10 µM | actives 0.92% (n = 310,000) | AID 463111, 2010;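 active = B-score of the integrated calcium signal more than 4 SD below the library mean, with starting fluorescence not abnormally high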;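 note: negative B-score means reduced calcium response which marks RGS4 activation or potentiation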
#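 System – HEK293 FlpIn-TREx cells, stable M3R, doxycycline-inducible RGS4 · Reagent – ECmax carbachol challenge · Times – compound preincubation 20 min at room temperature before agonist · Technique – Fluo4 fluorescence kinetic imaging of calcium · Measure – B score of integrated Fluo4 ratio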
# RGS4 block: RGS4 inhibitors, primary screen, cell-based, HEK293 M3R inducible RGS4, calcium flux; Fluo-4 calcium flux; active compounds read high; triggered by carbachol at its EC20; B-score at 10 µM; actives 0.45% (n = 310,000); AID 463165, 2010;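 active = B-score, a plate-corrected calcium signal, over three deviations above library mean, with baseline fluorescence within five deviations of library mean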;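 note: RGS4 expression induced by doxycycline in cells with stable M3 receptor; B-score is computed from the integrated fluorescence ratio over baseline after carbachol; higher B-score means a larger calcium signal and so more RGS4 inhibition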
# Target sequence (P49798 whole entry, looked up): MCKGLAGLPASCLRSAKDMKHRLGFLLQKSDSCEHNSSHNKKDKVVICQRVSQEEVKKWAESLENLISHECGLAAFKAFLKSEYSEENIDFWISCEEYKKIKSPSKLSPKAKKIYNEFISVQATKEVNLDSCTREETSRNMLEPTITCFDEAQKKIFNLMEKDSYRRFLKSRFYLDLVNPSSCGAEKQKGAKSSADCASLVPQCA
# MrgX1 ag: agonists of human MrgX1 receptor, primary screen, HEK293 cells, Fluo-4 calcium flux; B-score at 10 µM; actives 0.44% (n = 310,000); Fluo-4 calcium fluorescence, agonist mode; active compounds read high; Mas-related G-protein coupled receptor member X1 (Homo sapiens), Q96LB2;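 active = calcium response B-score plate-corrected fluorescence ratio at least 3 library SD, with starting fluorescence B-score inside 5 SD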
#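 Assay system: stable human MrgX1 HEK293 cell line. Quantity: 15,000 cells per well. Schedule: cells plated overnight, dye loaded 0.5 h 37 °C, 0.5 h room temperature. Detection: Fluo-4 NW calcium-flux fluorescence, kinetic read. Read-out basis: peak-minus-minimum fluorescence over baseline, converted to B scores. Control set: positive and negative control wells on each plate.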
# MrgX1 PAM: positive allosteric modulators of MrgX1, primary screen, HEK293 cells, Fluo-4 calcium flux. Mas-related G-protein coupled receptor member X1 (Homo sapiens), Q96LB2. FDSS; active compounds read high. B-score at 10 µM. actives 0.63% (n = 310,000). AID 588675, 2011;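 active = plate-corrected calcium response at least 3 library SD above typical, normal starting fluorescence, not activating the receptor alone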;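 note: compound read alongside a low EC10 to EC30 dose of BAM8-22 agonist; peak minus trough fluorescence over baseline measured at the second addition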
# MrgX1 ant reconf: MrgX1 receptor antagonists, duplicate retest, confirmation, HEK293 cells, Fluo-4 calcium flux. shares compounds with MrgX1 antagonist. BAM8-22 calcium flux; active compounds read low. remaining BAM8-22 calcium response % of control (active compounds read low), % at 10 µM. actives 19% (n = 2,300);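 active = remaining agonist calcium response no higher than 100% minus 3 SD of agonist-only control wells, with starting fluorescence near control levels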;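 note: agonist BAM8-22 given at a near maximal EC90 to ECmax level; peak minus minimum fluorescence divided by baseline after agonist addition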
# HEK293 Ca flux: nonspecific calcium signal in parental HEK293, confirmation, counter-screen for MrgX1 antagonist project, parental HEK293 cells, Fluo-4 calcium flux. AID 624111, 2012. actives 2% (n = 4,000). shares compounds with MrgX1 antagonist. fluorescence ratio F(max-min)/F0 at 10 µM. Fluo-4 calcium fluorescence, FDSS;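 active = duplicate-averaged calcium fluorescence ratio at least three times the standard deviation of buffer wells, a nonspecific response in parental cells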
# HEK293 Ca counter: calcium response in parental HEK293 cells, primary screen, counter-screen for MrgX1 allosteric activator project, cell-based, Fluo-4 calcium flux, duplicate; shares compounds with MrgX1 antagonist; Fluo-4 fluorescence ratio; active compounds read high; fluorescence ratio F(max-min)/F0 at 10 µM; actives 0.4% (n = 4,000);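 active = calcium fluorescence ratio, averaged over duplicates, at least 3 SD of the buffer-well ratio, meaning a nonspecific response in receptor-free cells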;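 note: untransfected parental HEK293 lacking MrgX1 used as counterscreen for MrgX1 allosteric activators; fluorescence change taken during the second addition on a kinetic imager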
# HEK293 Ca cntr2: calcium response in parental HEK293 cells, primary screen, counter-screen for MrgX1 agonist project, cell-based, Fluo-4 calcium flux, duplicate, agonist mode; shares compounds with MrgX1 antagonist; Fluo-4 calcium fluorescence (FDSS); active compounds read high; fluorescence ratio F(max-min)/F0 at 10 µM; actives 8.7% (n = 4,000); AID 624115, 2012;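 active = calcium fluorescence ratio at least three times the spread of buffer wells, meaning a non-specific response in parental cells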
# A number is an active result; i = inactive; nt = no result given. Only some compounds are listed: those with a hit (about 4.7% of all), similar ones and a draw of the others.
SMILES,KCC2 mod,MrgX1 antagonist,RGS4 act,RGS4 block,MrgX1 ag,MrgX1 PAM,MrgX1 ant reconf,HEK293 Ca flux,HEK293 Ca counter,HEK293 Ca cntr2
O=c1[nH]c2ccccc2nc1/C=C/c1ccc(F)cc1,i,-8,i,i,i,i,i,i,i,i
CC1(C)OC(=O)C(=CNCC(O)c2ccccc2)C(=O)O1 (centres undefined),i,i,i,i,i,i,nt,nt,nt,nt
COc1ccc2c(c1)c(C(=O)CN1CCCCC1)c(C)n2C,nt,i,i,i,i,i,nt,nt,nt,nt
CCNc1ccc2noc3c2c1C(=O)c1ccccc1-3,i,-4.75,i,i,i,i,i,0.579,i,i
Cc1ccc(Cl)cc1NC(=O)[C@@H]1CCC(=O)N1C1OC(=O)c2ccccc21 (some centres undefined),nt,-9.92,i,i,i,i,84.3%,i,i,i
CCOC(=O)c1sc(NC(=O)c2ccc(C)o2)nc1C,nt,-8,i,i,i,i,i,i,i,i
N#CCSc1nnc(Cc2cccs2)n1C1CCCCC1,i,-4.7,i,i,i,i,i,i,i,i
CCN(CC(=O)NCc1ccc(Cl)cc1)C(=O)CCc1ccccc1O,nt,i,i,i,i,i,nt,nt,nt,nt
Cc1noc(C)c1CSCC(=O)Nc1nc(-c2ccc(F)c(F)c2)cs1,nt,i,i,i,i,i,nt,nt,nt,nt
Cc1cc(C)cc(OCCNC(=O)c2ccc(Br)cc2)c1,nt,i,i,i,i,i,nt,nt,nt,nt
O=C(CNc1cccc(F)c1)N1CCc2ccccc2C1,nt,i,i,i,i,i,nt,nt,nt,nt
CCc1sc(/C=C(/C#N)C(N)=S)cc1[N+](=O)[O-],i,nt,nt,nt,nt,nt,nt,nt,nt,nt
COc1ccc(C(=O)NC(=S)Nc2ccccc2N2CCCCC2)cc1[N+](=O)[O-],i,i,i,i,i,i,nt,nt,nt,nt
COC(=O)C1=C(Nc2ccccc2NC(=O)c2ccccc2C(=O)O)CSC1,i,i,i,i,i,i,nt,nt,nt,nt
CC(C)(C)OC(=O)N1Cc2ccccc2C[C@H]1C(=O)NC1CCCC1,nt,i,i,i,i,i,nt,nt,nt,nt
C[C@@]12C(=O)Nc3cc(F)ccc3C(=O)N1[C@H]1c3ccccc3OC[C@@H]1[C@@H]2c1ccccc1,nt,-6.2,nt,nt,i,i,82%,i,i,i
COc1ccc(-c2csc(NC(=O)Cc3ccccc3F)n2)cc1OC,nt,-6.1,i,i,i,i,78%,i,i,i
N#Cc1c2n(cnc1=O)CCCCC2,i,-4.9,i,i,i,i,i,i,i,i
O=C(Nc1cccc(F)c1)Nc1ccnn1C1CCN(C(=O)c2cscn2)CC1,nt,-7.3,i,i,i,i,i,i,i,i

# Screening data from PubChem BioAssay.
